According to ChEMBL document CHEMBL4689842, “EUbOPEN Chemogenomics Library wave 1” (2021):
Several values for one entry are separate records, joined by “and”; a condition that tells them apart may be missing. Identical values can stand only once.

System: U2OS
Assay: Multiplex assay against U2OS
Format: toxicity, cell-based
Conditions: human
In short: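 Live cells carried four stains from seeding: Hoechst33342, BioTracker Green Microtubule Cytoskeleton Dye, MitoTracker Red and Annexin V Alexa Fluor 680. They were imaged on a CQ1 microscope at 37°C and 5% CO2 after compound addition. Using CellPathfinder machine-learning gating, cells were split into Hoechst high-intensity objects or normal cells, normal cells into healthy, pyknosed or fragmented nuclei, and pyknosed cells into mitotic or apoptotic; tubulin, mitochondrial-mass and membrane-permeability phenotypes are per cents of healthy-nucleus cells.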

[1] = 12 h, 1 µM, compound concentration 1 uM, replicate 1
[2] = 12 h, 1 µM, compound concentration 1 uM, replicate 2
[3] = 12 h, 10 µM, compound concentration 10 uM, replicate 1
[4] = 12 h, 10 µM, compound concentration 10 uM, replicate 2
[5] = 24 h, 1 µM, compound concentration 1 uM, replicate 1
[6] = 24 h, 1 µM, compound concentration 1 uM, replicate 2
[7] = 24 h, 10 µM, compound concentration 10 uM, replicate 1
[8] = 24 h, 10 µM, compound concentration 10 uM, replicate 2
[9] = 48 h, 10 µM, compound concentration 10 uM, replicate 1
[10] = 48 h, 10 µM, compound concentration 10 uM, replicate 2

## NC(=O)Nc1cc(-c2cccc(F)c2)sc1C(=O)N[C@H]1CCCNC1 [AZD-7762]
[1]
  Population Apoptotic (%): 25%
  Population Fragmented Nuclei (%): 7%
  Population Hoechst High Intensity Objects (%): 3%
  Population Membrane Permeable-Phenotype (%): 9%
  Population Mitochondria Different-Phenotype (%): 17%
  Population Mitotic Cells (%): 75%
  Population Normal (%): 96%
  Population Pyknosed Nuclei (%): 10%
  Total Cell Count: 157
[2]
  Population Apoptotic (%): 0%
  Population Fragmented Nuclei (%): 8%
  Population Healthy Nuclei (%): 81%
  Population Hoechst High Intensity Objects (%): 15%
  Population Membrane Permeable-Phenotype (%): 13%
  Population Mitochondria Different-Phenotype (%): 10%
  Population Mitotic Cells (%): 100%
  Population Normal (%): 84%
  Population Pyknosed Nuclei (%): 9%
  Population Tubulin-Different-Phenotype (%): 26%
  Total Cell Count: 110
[3]
  Population Apoptotic (%): 25% and 43%
  Population Fragmented Nuclei (%): 28%
  Population Healthy Nuclei (%): 28% and 20%
  Population Hoechst High Intensity Objects (%): 3% and 12%
  Population Membrane Permeable-Phenotype (%): 19% and 8%
  Population Mitochondria Different-Phenotype (%): 15% and 20%
  Population Mitotic Cells (%): 74% and 56%
  Population Normal (%): 96% and 87%
  Population Pyknosed Nuclei (%): 49% and 50%
  Population Tubulin-Different-Phenotype (%): 17% and 11%
  Total Cell Count: 189 and 194
[4]
  Population Apoptotic (%): 46% and 22%
  Population Fragmented Nuclei (%): 22% and 25%
  Population Healthy Nuclei (%): 25% and 32%
  Population Hoechst High Intensity Objects (%): 5% and 11%
  Population Membrane Permeable-Phenotype (%): 21% and 20%
  Population Mitotic Cells (%): 53% and 77%
  Population Normal (%): 94% and 88%
  Population Pyknosed Nuclei (%): 52% and 41%
  Total Cell Count: 79 and 84
[5]
  Population Apoptotic (%): 40%
  Population Fragmented Nuclei (%): 15%
  Population Healthy Nuclei (%): 52%
  Population Hoechst High Intensity Objects (%): 6%
  Population Membrane Permeable-Phenotype (%): 16%
  Population Mitochondria Different-Phenotype (%): 21%
  Population Mitotic Cells (%): 60%
  Population Normal (%): 93%
  Population Pyknosed Nuclei (%): 32%
  Population Tubulin-Different-Phenotype (%): 35%
  Total Cell Count: 150
[6]
  Population Apoptotic (%): 37%
  Population Fragmented Nuclei (%): 7%
  Population Healthy Nuclei (%): 51%
  Population Hoechst High Intensity Objects (%): 18%
  Population Membrane Permeable-Phenotype (%): 7%
  Population Mitotic Cells (%): 62%
  Population Normal (%): 81%
  Population Pyknosed Nuclei (%): 40%
  Population Tubulin-Different-Phenotype (%): 34%
  Total Cell Count: 97
[7]
  Population Apoptotic (%): 81% and 85%
  Population Healthy Nuclei (%): 7%
  Population Hoechst High Intensity Objects (%): 9% and 10%
  Population Mitochondria Different-Phenotype (%): 46% and 78%
  Population Mitotic Cells (%): 18% and 14%
  Population Normal (%): 90% and 89%
  Population Pyknosed Nuclei (%): 47% and 70%
  Total Cell Count: 185 and 189
[8]
  Population Apoptotic (%): 92% and 70%
  Population Fragmented Nuclei (%): 16% and 21%
  Population Healthy Nuclei (%): 16% and 18%
  Population Hoechst High Intensity Objects (%): 20% and 11%
  Population Membrane Permeable-Phenotype (%): 100% and 64%
  Population Mitochondria Different-Phenotype (%): 80% and 57%
  Population Normal (%): 80% and 88%
  Population Pyknosed Nuclei (%): 66% and 59%
  Population Tubulin-Different-Phenotype (%): 90% and 64%
  Total Cell Count: 75 and 84
[9]
  Population Apoptotic (%): 95%
  Population Fragmented Nuclei (%): 38%
  Population Healthy Nuclei (%): 1%
  Population Hoechst High Intensity Objects (%): 15%
  Population Membrane Permeable-Phenotype (%): 0%
  Population Mitochondria Different-Phenotype (%): 33%
  Population Mitotic Cells (%): 4%
  Population Normal (%): 84%
  Population Pyknosed Nuclei (%): 59%
  Population Tubulin-Different-Phenotype (%): 33%
  Total Cell Count: 188
[10]
  Population Apoptotic (%): 100%
  Population Fragmented Nuclei (%): 16%
  Population Healthy Nuclei (%): 44%
  Population Hoechst High Intensity Objects (%): 21%
  Population Membrane Permeable-Phenotype (%): 100%
  Population Mitochondria Different-Phenotype (%): 92%
  Population Mitotic Cells (%): 0%
  Population Normal (%): 78%
  Population Pyknosed Nuclei (%): 38%
  Population Tubulin-Different-Phenotype (%): 96%
  Total Cell Count: 75
